{"source": "ChEMBL document CHEMBL3421533", "about": "“The Discovery of Orally Bioavailable Tyrosine Threonine Kinase (TTK) Inhibitors: 3-(4-(heterocyclyl)phenyl)-1H-indazole-5-carboxamides as Anticancer Agents” (J Med Chem, 2015)", "key": {"[1]": {"target": "Mitogen-activated protein kinase 10 (Homo sapiens, UniProt P53779)", "sequence (P53779 whole entry)": "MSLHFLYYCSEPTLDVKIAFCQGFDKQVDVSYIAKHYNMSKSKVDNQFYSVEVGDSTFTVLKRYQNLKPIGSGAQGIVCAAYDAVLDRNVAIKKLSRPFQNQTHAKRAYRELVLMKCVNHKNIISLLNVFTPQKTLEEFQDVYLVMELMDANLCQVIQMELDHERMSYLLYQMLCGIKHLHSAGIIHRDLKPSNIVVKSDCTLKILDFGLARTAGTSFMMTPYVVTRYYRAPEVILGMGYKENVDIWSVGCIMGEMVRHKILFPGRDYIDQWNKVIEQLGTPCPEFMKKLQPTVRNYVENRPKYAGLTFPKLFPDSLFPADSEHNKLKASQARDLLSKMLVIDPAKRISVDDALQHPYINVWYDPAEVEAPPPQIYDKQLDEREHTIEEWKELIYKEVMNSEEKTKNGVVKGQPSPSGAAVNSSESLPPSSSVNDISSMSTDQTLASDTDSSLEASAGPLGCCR", "test": "Inhibition of human JNK3 by millipore radiometric assay", "in_short": "(§1)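 Radiometric profiling against a 278-kinase panel was done with ATP at Km. Half-maximal inhibitory concentrations were then determined for the kinases most inhibited.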"}, "[2]": {"test": "Plasma protein binding in human", "assay_type": "ADME, cell-free", "details": "read-out: PPB (converted)"}, "[3]": {"test": "Cytotoxicity against human H23 cells after 5 days by sulforhodamine B assay", "assay_type": "functional", "details": "NCI-H23, 120 h", "in_short": "(§2)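 Cancer lines were seeded at 800–6000 cells per well according to growth rate, 24 h before compound overlay. After culture, cells were fixed in situ and stained with sulforhodamine B. GI50 values were derived by curve fitting.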"}, "[4]": {"target": "Proto-oncogene tyrosine-protein kinase receptor Ret (Homo sapiens, UniProt P07949, V804L)", "sequence (P07949 29-1114 V804L limits assumed)": "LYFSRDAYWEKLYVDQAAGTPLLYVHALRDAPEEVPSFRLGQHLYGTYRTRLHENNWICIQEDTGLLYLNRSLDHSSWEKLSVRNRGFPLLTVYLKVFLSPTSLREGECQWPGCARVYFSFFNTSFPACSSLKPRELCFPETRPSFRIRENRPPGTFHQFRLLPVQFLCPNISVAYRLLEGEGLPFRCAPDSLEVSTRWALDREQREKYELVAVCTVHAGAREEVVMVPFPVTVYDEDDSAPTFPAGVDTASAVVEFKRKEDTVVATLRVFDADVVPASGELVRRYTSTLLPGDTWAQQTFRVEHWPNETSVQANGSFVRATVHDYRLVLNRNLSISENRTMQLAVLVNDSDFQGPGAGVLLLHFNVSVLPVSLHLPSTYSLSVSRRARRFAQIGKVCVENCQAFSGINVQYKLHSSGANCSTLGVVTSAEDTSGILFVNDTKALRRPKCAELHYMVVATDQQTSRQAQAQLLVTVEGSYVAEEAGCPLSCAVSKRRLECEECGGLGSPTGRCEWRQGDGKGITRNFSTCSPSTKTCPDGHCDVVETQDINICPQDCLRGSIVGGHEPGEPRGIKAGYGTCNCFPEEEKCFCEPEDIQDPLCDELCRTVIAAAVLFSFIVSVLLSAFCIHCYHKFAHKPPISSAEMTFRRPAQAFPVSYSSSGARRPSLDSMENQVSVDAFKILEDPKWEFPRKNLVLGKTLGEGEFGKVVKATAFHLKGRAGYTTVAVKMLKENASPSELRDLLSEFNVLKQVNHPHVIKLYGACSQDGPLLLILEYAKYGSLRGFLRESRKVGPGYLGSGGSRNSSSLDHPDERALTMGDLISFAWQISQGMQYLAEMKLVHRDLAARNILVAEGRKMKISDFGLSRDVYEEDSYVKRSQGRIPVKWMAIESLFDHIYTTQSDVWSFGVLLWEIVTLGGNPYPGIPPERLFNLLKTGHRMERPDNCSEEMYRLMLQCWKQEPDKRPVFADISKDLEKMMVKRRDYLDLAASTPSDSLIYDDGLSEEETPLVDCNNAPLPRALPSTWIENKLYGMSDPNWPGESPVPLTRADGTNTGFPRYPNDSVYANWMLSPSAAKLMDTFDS", "test": "Inhibition of human Ret V804L mutant by millipore radiometric assay", "in_short": "as §1"}, "[5]": {"test": "Clearance in Sprague-Dawley rat at 1 mg/kg, iv by LC-MS/MS analysis", "assay_type": "ADME, organism-based", "set-up": "dose 1 mg/kg, route intravenous", "details": "in vivo"}, "[6]": {"target": "Aurora kinase B/Inner centromere protein (Homo sapiens, UniProt Q96GD4)", "sequence (Q96GD4 whole entry)": "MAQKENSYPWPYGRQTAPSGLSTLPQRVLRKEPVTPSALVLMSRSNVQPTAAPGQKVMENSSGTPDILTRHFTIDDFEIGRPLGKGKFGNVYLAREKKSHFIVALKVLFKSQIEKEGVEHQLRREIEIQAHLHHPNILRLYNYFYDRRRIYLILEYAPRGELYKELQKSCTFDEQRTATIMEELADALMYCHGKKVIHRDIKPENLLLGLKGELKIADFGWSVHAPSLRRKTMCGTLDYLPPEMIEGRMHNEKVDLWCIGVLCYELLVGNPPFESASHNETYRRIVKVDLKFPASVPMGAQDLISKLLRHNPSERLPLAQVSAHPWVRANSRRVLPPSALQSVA", "sequence (Q9NQS7 whole entry, further chain)": "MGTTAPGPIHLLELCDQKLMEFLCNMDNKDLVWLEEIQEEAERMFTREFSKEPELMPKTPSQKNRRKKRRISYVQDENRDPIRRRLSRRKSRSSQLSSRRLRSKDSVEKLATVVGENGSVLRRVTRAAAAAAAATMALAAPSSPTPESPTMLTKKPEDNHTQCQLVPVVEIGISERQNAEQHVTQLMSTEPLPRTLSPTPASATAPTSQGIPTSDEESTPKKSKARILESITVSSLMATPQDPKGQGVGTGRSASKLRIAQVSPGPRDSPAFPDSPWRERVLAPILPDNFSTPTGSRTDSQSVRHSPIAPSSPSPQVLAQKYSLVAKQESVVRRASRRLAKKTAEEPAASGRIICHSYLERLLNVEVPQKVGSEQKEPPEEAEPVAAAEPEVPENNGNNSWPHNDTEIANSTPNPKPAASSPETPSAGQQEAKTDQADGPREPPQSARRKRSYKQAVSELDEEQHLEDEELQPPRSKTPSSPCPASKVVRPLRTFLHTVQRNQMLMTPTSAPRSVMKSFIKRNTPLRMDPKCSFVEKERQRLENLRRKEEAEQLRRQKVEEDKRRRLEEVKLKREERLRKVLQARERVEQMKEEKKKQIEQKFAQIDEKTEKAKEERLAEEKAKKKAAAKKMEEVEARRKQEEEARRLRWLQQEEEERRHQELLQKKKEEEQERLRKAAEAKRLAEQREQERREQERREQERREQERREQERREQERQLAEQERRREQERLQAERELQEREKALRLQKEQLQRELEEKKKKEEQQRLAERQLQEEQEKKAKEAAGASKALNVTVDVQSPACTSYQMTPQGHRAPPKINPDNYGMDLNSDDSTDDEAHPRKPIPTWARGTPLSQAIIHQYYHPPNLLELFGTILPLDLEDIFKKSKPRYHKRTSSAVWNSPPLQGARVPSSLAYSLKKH", "test": "Inhibition of AURKB/INCENP (unknown origin) transfected in human HCT116 cells after 4 hrs by near infrared imager analysis", "assay_type": "cell-based, HCT-116", "in_short": "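HCT116 cells transfected with wild-type TTK were arrested with nocodazole (200 ng/mL, 17 h). They were pretreated with MG132 (15 μM, 30 min), then exposed to compound or DMSO for 4 h. Blots were probed for phospho-TTK (Thr12/Ser15), phospho-Aurora A (Thr288)/B (Thr232), TTK and GAPDH. Bands were quantified by near-infrared imaging, and EC50 was fitted.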"}, "[7]": {"test": "Half life in human liver microsomes at 1 uM by LC-MS analysis", "assay_type": "ADME"}, "[8]": {"test": "AUCinfinity in athymic CD1 nude mouse at 10 mg/kg, po by LC-MS/MS analysis", "assay_type": "ADME, organism-based, Plasma", "set-up": "time infinity, dose 10 mg/kg, route oral", "details": "athymic CD1 nude, plasma"}, "[9]": {"test": "Half life in Sprague-Dawley rat at 1 mg/kg, iv by LC-MS/MS analysis", "assay_type": "ADME, organism-based", "set-up": "dose 1 mg/kg, route intravenous", "details": "in vivo"}, "[10]": {"system": "MDA-MB-468", "test": "Antitumor activity against human MDA-MB-468 cells xenografted in CB-17 SCID mouse assessed as tumor growth inhibition at 30 mg/kg, po qd administered for 21 days measured 3 times per week during compound dosing relative to vehicle-treated control", "assay_type": "functional", "details": "MDA-MB-468, 504 h, read-out: TGI", "in_short": "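Groups (n = 5) were randomized at a mean tumor volume of 80–120 mm³. Oral daily dosing for 21 days in 10% NMP/40% PEG400/50% DI water, top dose 30 mg/kg. Tumors were measured three times weekly, volume x²y/2, and TGI was computed against vehicle.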"}, "[11]": {"target": "Mast/stem cell growth factor receptor Kit (Homo sapiens, UniProt P10721)", "test": "Inhibition of human cKit by millipore radiometric assay", "in_short": "as §1"}, "[12]": {"test": "Antitumor activity against human HCT116 cells xenografted in athymic CD1 nude mouse assessed as tumor growth inhibition at 23 mg/kg, po qd administered for 21 days measured 3 times per week during compound dosing relative to vehicle-treated control", "assay_type": "functional", "details": "HCT-116, 504 h, read-out: TGI", "in_short": "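HCT116 cells (5 million) were injected subcutaneously into the right flank of 6–8 week old female athymic CD-1 nude mice. At a mean tumor volume of 80–120 mm³, mice were randomized (n = 8). Dosing was oral, daily for 21 days, in 10% NMP/40% PEG400/50% DI water, at the MTD and ~2/3 MTD. Tumors were measured three times weekly, volume x²y/2, and TGI was taken against vehicle.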"}, "[13]": {"target": "Maternal embryonic leucine zipper kinase (Homo sapiens, UniProt Q14680)", "sequence (Q14680 whole entry)": "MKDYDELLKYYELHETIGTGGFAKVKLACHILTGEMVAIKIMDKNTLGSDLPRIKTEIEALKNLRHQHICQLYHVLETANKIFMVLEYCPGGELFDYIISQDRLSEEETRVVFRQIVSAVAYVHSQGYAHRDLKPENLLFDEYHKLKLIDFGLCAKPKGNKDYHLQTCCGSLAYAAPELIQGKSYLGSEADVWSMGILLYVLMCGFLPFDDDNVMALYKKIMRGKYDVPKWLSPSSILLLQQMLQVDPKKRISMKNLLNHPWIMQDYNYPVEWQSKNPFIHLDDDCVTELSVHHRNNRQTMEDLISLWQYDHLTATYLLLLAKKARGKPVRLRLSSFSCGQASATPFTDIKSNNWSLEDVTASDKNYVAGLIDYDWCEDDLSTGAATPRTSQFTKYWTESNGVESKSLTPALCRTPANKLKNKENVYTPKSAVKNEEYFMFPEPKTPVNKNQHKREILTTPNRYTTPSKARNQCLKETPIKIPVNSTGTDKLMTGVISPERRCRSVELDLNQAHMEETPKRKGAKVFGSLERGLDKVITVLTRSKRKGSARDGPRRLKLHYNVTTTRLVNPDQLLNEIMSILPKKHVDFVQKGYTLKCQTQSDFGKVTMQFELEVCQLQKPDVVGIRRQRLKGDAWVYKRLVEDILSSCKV", "test": "Inhibition of human MELK by millipore radiometric assay", "in_short": "as §1"}, "[14]": {"test": "Plasma protein binding in mouse", "assay_type": "ADME", "details": "read-out: PPB (converted)"}, "[15]": {"system": "HT-29", "test": "Cytotoxicity against human HT-29 cells after 5 days by sulforhodamine B assay", "assay_type": "functional", "details": "HT-29, 120 h", "in_short": "as §2"}, "[16]": {"system": "HCT-116", "test": "Induction of chromosome segregation defect in human HCT116 cells assessed as anaphase and telophase cells with lagging chromosomes at 500 nM incubated for 6 hrs post double thymidine block by DAPI staining-based immunofluorescence microscopic analysis (reference value: 19 +/- 2%)", "assay_type": "functional"}, "[17]": {"system": "DU-145", "test": "Cytotoxicity against human DU145 cells after 5 days by sulforhodamine B assay", "assay_type": "functional", "details": "DU-145, 120 h", "in_short": "as §2"}, "[18]": {"system": "MDA-MB-468", "test": "Cytotoxicity against human MDA-MB-468 cells after 5 days by sulforhodamine B assay", "assay_type": "functional", "in_short": "as §2"}, "[19]": {"target": "Proto-oncogene tyrosine-protein kinase receptor Ret (Homo sapiens, UniProt P07949, V804M)", "sequence (P07949 29-1114 V804M limits assumed)": "as the sequence (P07949 29-1114 V804L limits assumed) above, with L776M counted along it", "test": "Inhibition of human Ret V804M mutant by millipore radiometric assay", "in_short": "as §1"}, "[20]": {"test": "AUCinfinity in Sprague-Dawley rat at 1 mg/kg, iv by LC-MS/MS analysis", "assay_type": "ADME, organism-based", "set-up": "time infinity, dose 1 mg/kg, route intravenous", "details": "plasma"}, "[21]": {"system": "BT-474", "test": "Cytotoxicity against human BT474 cells after 5 days by sulforhodamine B assay", "assay_type": "functional", "details": "BT-474, 120 h", "in_short": "as §2"}, "[22]": {"test": "Cytotoxicity against HMEC after 5 days by sulforhodamine B assay", "assay_type": "cell-based", "details": "human, HMEC cells", "in_short": "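Cells were seeded at 800–6000 per well according to growth rate, 24 h before compound overlay. After culture they were fixed in situ and stained with sulforhodamine B. GI50 was calculated by curve fitting.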"}, "[23]": {"system": "SK-MEL-5", "test": "Cytotoxicity against human SK-MEL-5 cells after 5 days by sulforhodamine B assay", "assay_type": "functional", "details": "SK-MEL-5, 120 h", "in_short": "as §2"}, "[24]": {"test": "Cytotoxicity against human SKOV3 cells after 5 days by sulforhodamine B assay", "assay_type": "functional", "details": "SK-OV-3, 120 h", "in_short": "as §2"}, "[25]": {"system": "A549", "test": "Cytotoxicity against human A549 cells after 5 days by sulforhodamine B assay", "assay_type": "functional", "details": "A549, 120 h", "in_short": "as §2"}, "[26]": {"test": "Antitumor activity against human HCT116 cells xenografted in athymic CD1 nude mouse assessed as tumor growth inhibition at 35 mg/kg, po qd administered for 21 days measured 3 times per week during compound dosing relative to vehicle-treated control", "assay_type": "functional", "details": "HCT-116, 504 h, read-out: TGI", "in_short": "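HCT116 cells (5 million) were injected subcutaneously into the right flank of 6–8 week old female athymic CD-1 nude mice. At a mean tumor volume of 80–120 mm³, mice were randomized (n = 8). Tumors were measured three times weekly, volume x²y/2, and TGI was taken against vehicle.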"}, "[27]": {"target": "Mitogen-activated protein kinase 1 (Homo sapiens, UniProt P28482)", "sequence (P28482 whole entry)": "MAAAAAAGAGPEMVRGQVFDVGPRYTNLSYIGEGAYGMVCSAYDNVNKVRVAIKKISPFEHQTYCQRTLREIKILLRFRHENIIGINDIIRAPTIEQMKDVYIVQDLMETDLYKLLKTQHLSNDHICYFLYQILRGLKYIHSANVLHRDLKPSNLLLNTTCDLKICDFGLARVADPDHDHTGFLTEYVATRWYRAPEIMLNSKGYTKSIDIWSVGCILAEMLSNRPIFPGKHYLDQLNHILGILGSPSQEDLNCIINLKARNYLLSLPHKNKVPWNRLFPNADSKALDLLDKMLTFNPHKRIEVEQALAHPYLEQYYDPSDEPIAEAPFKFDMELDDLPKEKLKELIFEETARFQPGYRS", "test": "Inhibition of human MAPK1 by millipore radiometric assay", "in_short": "as §1"}, "[28]": {"test": "Half life in dog liver microsomes at 1 uM by LC-MS analysis", "assay_type": "ADME, Canis lupus familiaris"}, "[29]": {"system": "SW-620", "test": "Cytotoxicity against human SW620 cells after 5 days by sulforhodamine B assay", "assay_type": "functional", "details": "SW-620, 120 h", "in_short": "as §2"}, "[30]": {"system": "SK-MEL-28", "test": "Cytotoxicity against human SK-MEL-28 cells after 5 days by sulforhodamine B assay", "assay_type": "functional", "details": "SK-MEL-28, 120 h", "in_short": "as §2"}, "[31]": {"system": "SW48", "test": "Cytotoxicity against human SW48 cells after 5 days by sulforhodamine B assay", "assay_type": "functional", "details": "SW48, 120 h", "in_short": "as §2"}, "[32]": {"target": "Cytochrome P450 3A4 (Homo sapiens, UniProt P08684)", "sequence (P08684 whole entry)": "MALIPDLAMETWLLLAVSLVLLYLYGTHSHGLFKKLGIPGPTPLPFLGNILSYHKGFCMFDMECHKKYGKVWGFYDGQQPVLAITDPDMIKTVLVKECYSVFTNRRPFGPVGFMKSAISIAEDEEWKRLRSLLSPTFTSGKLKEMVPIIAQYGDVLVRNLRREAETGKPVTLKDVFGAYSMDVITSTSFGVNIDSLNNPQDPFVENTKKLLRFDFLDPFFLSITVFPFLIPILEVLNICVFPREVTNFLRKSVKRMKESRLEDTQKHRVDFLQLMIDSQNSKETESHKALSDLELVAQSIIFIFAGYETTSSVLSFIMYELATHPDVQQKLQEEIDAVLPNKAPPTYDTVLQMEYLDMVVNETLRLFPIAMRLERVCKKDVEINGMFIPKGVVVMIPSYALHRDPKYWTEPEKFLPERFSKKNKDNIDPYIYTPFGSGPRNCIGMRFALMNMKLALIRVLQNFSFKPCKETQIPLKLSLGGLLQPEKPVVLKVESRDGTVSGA", "test": "Inhibition of human CYP3A4 using BFC as substrate preincubated for 10 mins followed by enzyme/substrate addition measured after 30 mins by fluorescence assay", "assay_type": "ADME"}, "[33]": {"system": "T47D", "test": "Cytotoxicity against human T47D cells after 5 days by sulforhodamine B assay", "assay_type": "functional", "details": "120 h", "in_short": "as §2"}, "[34]": {"test": "AUCinfinity in Sprague-Dawley rat at 5 mg/kg, po by LC-MS/MS analysis", "assay_type": "ADME, organism-based", "set-up": "time infinity, dose 5 mg/kg, route oral", "details": "plasma"}}, "data": [{"smiles": "O=C(N[C@@H](c1ccccn1)C1CC1)c1ccc2[nH]nc(-c3ccc(N4[C@H]5CC[C@H]4CC(O)C5)cc3)c2c1", "note": "(stereo in doubt; 75)", "values": [{"measurement": "IC50", "setting": "[1]", "value": 68, "unit": "nM"}, {"measurement": "fraction unbound", "setting": "[2]", "value": 0.022}, {"measurement": "GI50", "setting": "[3]", "value": 36, "unit": "nM"}, {"measurement": "IC50", "setting": "[4]", "value": 250, "unit": "nM"}, {"measurement": "clearance", "setting": "[5]", "value": 66, "unit": "mL/min/kg"}, {"measurement": "EC50", "setting": "[6]", "value": "> 6000", "unit": "nM"}, {"measurement": "half-life at 1 µM", "setting": "[7]", "value": "> 60", "unit": "min"}, {"measurement": "AUC(0-inf)", "setting": "[8]", "value": 3000, "unit": "ng·h/mL"}, {"measurement": "half-life", "setting": "[9]", "value": 46.8, "unit": "min"}, {"measurement": "inhibition in vivo at 30 mg/kg", "setting": "[10]", "value": 98, "unit": "%"}, {"measurement": "IC50", "setting": "[11]", "value": "> 30000", "unit": "nM"}, {"measurement": "inhibition in vivo at 23 mg/kg", "setting": "[12]", "value": 55, "unit": "%"}, {"measurement": "IC50", "setting": "[13]", "value": 160, "unit": "nM"}, {"measurement": "fraction unbound", "setting": "[14]", "value": 0.042}, {"measurement": "GI50", "setting": "[15]", "value": 18, "unit": "nM"}, {"measurement": "Activity", "setting": "[16]", "value": 94, "unit": "%"}, {"measurement": "GI50", "setting": "[17]", "value": 17, "unit": "nM"}, {"measurement": "GI50", "setting": "[18]", "value": 36, "unit": "nM"}, {"measurement": "IC50", "setting": "[19]", "value": 280, "unit": "nM"}, {"measurement": "AUC(0-inf)", "setting": "[20]", "value": 250, "unit": "ng·h/mL"}, {"measurement": "GI50", "setting": "[21]", "value": 15, "unit": "nM"}, {"measurement": "GI50 at 120 h", "setting": "[22]", "value": "> 30000", "unit": "nM"}, {"measurement": "GI50", "setting": "[23]", "value": 20, "unit": "nM"}, {"measurement": "GI50", "setting": "[24]", "value": 17, "unit": "nM"}, {"measurement": "GI50", "setting": "[25]", "value": 24, "unit": "nM"}, {"measurement": "inhibition in vivo at 35 mg/kg", "setting": "[26]", "value": 77, "unit": "%"}, {"measurement": "IC50", "setting": "[27]", "value": 320, "unit": "nM"}, {"measurement": "half-life at 1 µM", "setting": "[28]", "value": "> 60", "unit": "min"}, {"measurement": "GI50", "setting": "[29]", "value": 30, "unit": "nM"}, {"measurement": "GI50", "setting": "[30]", "value": 210, "unit": "nM"}, {"measurement": "GI50", "setting": "[31]", "value": 19, "unit": "nM"}, {"measurement": "IC50", "setting": "[32]", "value": 1300, "unit": "nM"}, {"measurement": "GI50", "setting": "[33]", "value": 20, "unit": "nM"}, {"measurement": "AUC(0-inf)", "setting": "[34]", "value": 550, "unit": "ng·h/mL"}]}]}
